This is an account of results in ChEMBL document CHEMBL1124084, “Studies on scavengers of active oxygen species. 1. Synthesis and biological activity of 2-O-alkylascorbic acids” (J Med Chem, 1988).

Experiment [1] is filed under the species Rattus norvegicus. As to the kind of experiment: Inhibition of lipid peroxidation was determined with rat brain tissue homogenates. The experiment is classed as functional. Put shortly:
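Brains excised from male SD rats (12 weeks), exsanguinated under pentobarbital anesthesia; 5% homogenate in phosphate buffer pH 7.4 incubated with test drug 1 h at 37 °C; lipid peroxide quantified by thiobarbituric acid method.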

The species named for experiment [2] is Rattus norvegicus. The experiment in a line: Antilipid peroxidation was determined. It counts as functional. In a few lines:
(§1)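 Rat brain lipid peroxidation: brains from male SD rats (12 weeks old), exsanguinated under pentobarbital anaesthesia, homogenized to 5% in phosphate buffer pH 7.4. Homogenate incubated with test drug at 37 °C for 1 h. Lipid peroxide quantified by the thiobarbituric acid method.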

Experiment [3] in a line: Reducing activity determined by the use of stable radical alpha,alpha-di-phenyl-beta-picrylhydrazyl (DPPH). On the set-up: concentration or dose not given beside the values. (Loss of DPPH colour is used to gauge radical scavenging.)
The subject of experiment [4] is Rattus norvegicus. As to the kind of experiment: Effect of AOS scavenger on ventricular fibrillation (VF), arrhythmias induced by ischemia-reperfusion in anesthetized rat, frequency, timesat 3 mg/kg. It counts as functional, Cardiac ventricle.
Experiment [5] has as its system Rattus norvegicus. As to the kind of experiment: Effect of AOS scavenger on ventricular fibrillation (VF),arrhythmias induced by ischemia-reperfusion in anesthetized rat, incidence at 3 mg/kg; 3/10. The experiment is classed as functional, Cardiac ventricle.
The subject of experiment [6] is Rattus norvegicus. As to the kind of experiment: Effect of AOS scavenger on ventricular fibrillation (VF),arrhythmias induced by ischemia-reperfusion in anesthetized rat, duration at 10 mg/kg. It counts as functional, Cardiac ventricle.
For experiment [7], the system named is Rattus norvegicus. As to the kind of experiment: Effect of AOS scavenger on ventricular fibrillation (VF),arrhythmias induced by ischemia-reperfusion in anesthetized rat, duration at 1 mg/kg. The experiment is classed as functional, Cardiac ventricle.
The subject of experiment [8] is Rattus norvegicus. The experiment in a line: Effect of AOS scavenger on premeture ventricular complexes PVCs, arrhythmias induced by ischemia-reperfusion in anesthetized rat, duration at 3 mg/kg. It counts as functional, Cardiac ventricle.
The test system of experiment [9] is Rattus norvegicus. The experiment in a line: Effect of AOS scavenger on premeture ventricular complexes PVCs, arrhythmias induced by ischemia-reperfusion in anesthetized rat, duration at 1 mg/kg. It counts as functional, Cardiac ventricle.
Experiment [10] has as its system Rattus norvegicus. As to the kind of experiment: Effect of AOS scavenger on ventricular fibrillation (VF),arrhythmias induced by ischemia-reperfusion in anesthetized rat, duration at 3 mg/kg. It counts as functional, Cardiac ventricle.
In experiment [11] the test system is Rattus norvegicus. The experiment in a line: Effect of AOS scavenger on ventricular tachycardia (VT),arrhythmias induced by ischemia-reperfusion in anesthetized rat, incidence at 3 mg/kg; 10/10. It counts as functional, Cardiac ventricle.
Experiment [12] concerns Rattus norvegicus. As to the kind of experiment: Effect of AOS scavenger on ventricular tachycardia (VT),arrhythmias induced by ischemia-reperfusion in anesthetized rat, frequency, times at 1 mg/kg. It counts as functional, Cardiac ventricle.
The test system of experiment [13] is Rattus norvegicus. The experiment in a line: Effect of AOS scavenger on ventricular tachycardia (VT), arrhythmias induced by ischemia-reperfusion in anesthetized rat, frequency, timesat 10 mg/kg. It counts as functional, Cardiac ventricle.
The subject of experiment [14] is Rattus norvegicus. As to the kind of experiment: Effect of AOS scavenger on ventricular tachycardia (VT),arrhythmias induced by ischemia-reperfusion in anesthetized rat, incidence at 10 mg/kg; 13/13. It counts as functional, Cardiac ventricle.
The test system of experiment [15] is Rattus norvegicus. The experiment in a line: Effect of AOS scavenger on ventricular tachycardia (VT),arrhythmias induced by ischemia-reperfusion in anesthetized rat, frequency, times at 3 mg/kg. The experiment is classed as functional, Cardiac ventricle.
In experiment [16] the test system is Rattus norvegicus. As to the kind of experiment: Effect of AOS scavenger on premeture ventricular complexes PVCs, arrhythmias induced by ischemia-reperfusion in anesthetized rat, duration at 10 mg/kg. It counts as functional, Cardiac ventricle. The note with it: 10 mg/kg.
Experiment [17] has as its system Rattus norvegicus. The experiment in a line: Effect of AOS scavenger on ventricular tachycardia (VT),arrhythmias induced by ischemia-reperfusion in anesthetized rat, duration at 3 mg/kg. The experiment is classed as functional, Cardiac ventricle.
For experiment [18], the system named is Rattus norvegicus. As to the kind of experiment: Effect of AOS scavenger on ventricular tachycardia (VT),arrhythmias induced by ischemia-reperfusion in anesthetized rat, duration at 10 mg/kg. The experiment is classed as functional, Cardiac ventricle. The note with it: 10 mg/kg.
The subject of experiment [19] is Rattus norvegicus. As to the kind of experiment: Effect of AOS scavenger on ventricular tachycardia (VT),arrhythmias induced by ischemia-reperfusion in anesthetized rat duration at 1 mg/kg. The experiment is classed as functional, Cardiac ventricle.
For experiment [20], the system named is Rattus norvegicus. The experiment in a line: Effect of AOS scavenger on ventricular fibrillation (VF),arrhythmias induced by ischemia-reperfusion in anesthetized rat, incidence at 1 mg/kg; 5/14. It counts as functional, Cardiac ventricle.
The subject of experiment [21] is Rattus norvegicus. The experiment in a line: Effect of AOS scavenger on ventricular fibrillation (VF),arrhythmias induced by ischemia-reperfusion in anesthetized rat, incidence at 10 mg/kg; 4/13. The experiment is classed as functional, Cardiac ventricle.
Experiment [22] deals with Rattus norvegicus. As to the kind of experiment: Effect of AOS scavenger on ventricular fibrillation (VF), arrhythmias induced by ischemia-reperfusion in anesthetized rat, frequency, times at 1 mg/kg. The experiment is classed as functional, Cardiac ventricle.
Experiment [23] relates to Rattus norvegicus. The experiment in a line: Effect of AOS scavenger on ventricular fibrillation (VF), arrhythmias induced by ischemia-reperfusion in anesthetized rat, frequency, times at 10 mg/kg. It counts as functional, Cardiac ventricle. Conditions: 10 mg/kg.
The species entered for experiment [24] is Rattus norvegicus. As to the kind of experiment: Antilipid peroxidation was measured at 10e-5 M concentration. The experiment is classed as functional. In a few lines: as §1

In general, IC50 refers to the concentration at which inhibition is half-maximal. For the molecule `CCCCCCCCCCCOC1=C(O)OC(C(O)CO)C1=O` (configuration not stated), half-maximal inhibition in the experiment listed under Rattus norvegicus [1] (IC50) required 13 µM. In the experiment listed under Rattus norvegicus [2], this molecule displayed an Antilipid peroxidation of 43.4%. In experiment [3], this molecule yielded a Reducing activity of 94.6%.

As for `CCCCCCCCCCCCCCCCCCOC1=C(O)[C@@H](C(O)CO)OC1=O` (stereo in doubt; 5k) [listing 1 of 2 here], the IC50 in the experiment listed under Rattus norvegicus [1] came to 4.3 µM. Moreover, the Frequency with Rattus norvegicus [4] is on record as <0.7; in the experiment on Rattus norvegicus [12] it was 4.3; in the experiment with Rattus norvegicus [13], 5.2; in the experiment with Rattus norvegicus [15], 4; in the experiment with Rattus norvegicus [22], <1.1; in the experiment on Rattus norvegicus [23], <0.5. Also, the Incidence in the experiment on Rattus norvegicus [5] worked out at 3 N; in the experiment with Rattus norvegicus [11], 10 N; with Rattus norvegicus [14] it was 13 N; in the experiment with Rattus norvegicus [20], 5; with Rattus norvegicus [21], 4 N. Moreover, the Duration is 0.5 s with Rattus norvegicus [6]; <4.1 s in the experiment with Rattus norvegicus [7]; <1.5 s with Rattus norvegicus [10]; <6.9 s in the experiment with Rattus norvegicus [17]; 12 s with Rattus norvegicus [18]; 11.4 s in the experiment with Rattus norvegicus [19]. For the same molecule, the Activity is <4.5 min in the experiment with Rattus norvegicus [8], 3.4 min in the experiment on Rattus norvegicus [9] and 12 min with Rattus norvegicus [16].

Molecule `CCCCCCCCCCCCCCCCCCCCCOC1=C(O)OC(C(O)CO)C1=O` (configuration not stated) came in with an IC50 in the experiment listed under Rattus norvegicus [1] of 11 µM. This molecule had an Antilipid peroxidation in the experiment filed under Rattus norvegicus [2] of 30.6%. The same molecule returned a Reducing activity in [3] of 94.3%.

Regarding `CCCCCCCCCCCCCOC1=C(O)OC(C(O)CO)C1=O` (configuration not stated), in the experiment filed under Rattus norvegicus [1], the IC50 was found to be 7.4 µM. The same molecule gave an Antilipid peroxidation in the experiment listed under Rattus norvegicus [2] of 57.4%.

As to `CCCCCCCCCCCCCCCCOC1=C(O)OC(C(O)CO)C1=O` (configuration not stated), the IC50 in the experiment listed under Rattus norvegicus [1] was 6.8 µM. This molecule also registered an Antilipid peroxidation in the experiment filed under Rattus norvegicus [2] of 56.1%.

As for `CCCCCCCCCCCCOC1=C(O)OC(C(O)CO)C1=O` (configuration not stated), the 50% inhibitory concentration (IC50) in the experiment listed under Rattus norvegicus [1] stood at 5.4 µM. Also, the Antilipid peroxidation in the experiment filed under Rattus norvegicus [2] was 67.4%.

In the experiment filed under Rattus norvegicus [1], `CCCCCCCCCCCCCCCCCOC1=C(O)OC(C(O)CO)C1=O` (configuration not stated) gave an IC50 of 11 µM. The Antilipid peroxidation in the experiment filed under Rattus norvegicus [2] was 48.8%.

For the molecule `CCCCCCCCCCCCCCCCCCOC1=C(O)OC(C2COC(C)(C)O2)C1=O` (configuration not stated), the IC50 in the experiment filed under Rattus norvegicus [1] came to 2.4 µM. In the experiment listed under Rattus norvegicus [24], this molecule returned an Antilipid peroxidation of 58.5%.

`CCCCCCCCCCCCCCCCCCOC1=C(O)O/C(=C\CO)C1=O` came in with a half-maximal inhibitory concentration (IC50) in the experiment listed under Rattus norvegicus [1] of 8.5 µM. The molecule further showed an Antilipid peroxidation in the experiment filed under Rattus norvegicus [24] of 53.5%.

The molecule `CCCCCCCCCCCCCCCCCCOC1=C(O)[C@@H](C(O)CO)OC1=O` (stereo in doubt; 5k) [listing 2 of 2 here] had an Antilipid peroxidation in the experiment filed under Rattus norvegicus [2] of 65.9%. The Reducing activity in experiment [3] was 95.4%.

In turn, `CCCCCCCCCCCCCCCCCCOC1=C(OC)C(C(O)CO)OC1=O` (configuration not stated) registered an Antilipid peroxidation in the experiment filed under Rattus norvegicus [24] of 12.5%.
